Source: ChEMBL document CHEMBL1144304, “Benzimidazole derivatives as novel nonpeptide luteinizing hormone-releasing hormone (LHRH) antagonists. Part 1: Benzimidazole-5-sulfonamides” (Bioorg Med Chem Lett, 2005)

How the values were obtained:
[1] = biological target: T1, Gonadotropin-releasing hormone receptor (Rattus norvegicus, UniProt P30969); experiment: Inhibitory concentration towards rat leutinizing releasing hormone receptor
T1 sequence (P30969 whole entry): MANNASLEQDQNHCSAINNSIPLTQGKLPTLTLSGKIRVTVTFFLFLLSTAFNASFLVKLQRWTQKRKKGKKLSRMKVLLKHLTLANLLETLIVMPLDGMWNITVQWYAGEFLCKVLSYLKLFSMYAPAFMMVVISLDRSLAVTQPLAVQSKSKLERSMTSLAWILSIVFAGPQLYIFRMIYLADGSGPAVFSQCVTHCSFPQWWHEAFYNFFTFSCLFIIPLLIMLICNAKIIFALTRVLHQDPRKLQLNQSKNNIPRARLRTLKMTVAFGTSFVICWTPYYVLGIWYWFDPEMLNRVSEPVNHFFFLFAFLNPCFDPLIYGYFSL
Procedure, shortened: (§1)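 CHO cells transfected with human or rat LHRH receptor cDNA, loaded with Fluo-3 AM and preincubated 20 min at 25 °C with varying compound concentrations. Stimulated with LHRH (10 nM for human-receptor cells, 1 nM for rat-receptor cells). Intracellular calcium fluorescence read; inhibition from integral ratio (actual/initial fluorescence). IC50 is the mean of at least two experiments, each in triplicate.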

[2] = biological target: T2, Gonadotropin-releasing hormone receptor (Homo sapiens, UniProt P30968); experiment: Inhibitory concentration towards human leutinizing releasing hormone receptor; procedure, shortened: as §1
T2 sequence (P30968 whole entry): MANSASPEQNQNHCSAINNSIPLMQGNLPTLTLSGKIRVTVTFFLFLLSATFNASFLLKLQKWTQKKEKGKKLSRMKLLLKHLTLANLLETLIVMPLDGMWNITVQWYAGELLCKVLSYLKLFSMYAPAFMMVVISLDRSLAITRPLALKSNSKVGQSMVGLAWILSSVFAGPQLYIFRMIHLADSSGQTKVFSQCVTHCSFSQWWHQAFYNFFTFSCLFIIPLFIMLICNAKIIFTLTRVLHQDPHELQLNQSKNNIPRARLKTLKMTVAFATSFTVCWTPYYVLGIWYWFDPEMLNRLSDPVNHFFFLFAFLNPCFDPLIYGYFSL

Row | Structure (SMILES) | IC50 [1] | IC50 [2]
1 | O=S(=O)(NCc1ccc(F)cc1)c1ccc2c(c1)nc(OCCN1CCOCC1)n2Cc1ccccc1 | 3200 nM | 5800 nM
2 | CCOc1nc2cc(S(=O)(=O)NCc3ccc(F)cc3)ccc2n1CCN1CCOCC1 | 7200 nM | 2100 nM
3 | O=S(=O)(NCc1ccc(F)cc1)c1ccc2c(c1)nc(SCc1ccccn1)n2Cc1ccccc1 | 960 nM | 820 nM
4 | CCSc1nc2cc(S(=O)(=O)NCc3ccc(F)cc3)ccc2n1CCc1ccccc1 | > 10000 nM | > 10000 nM
5 | CCSc1nc2cc(S(=O)(=O)NCc3ccc(OC)cc3)ccc2n1Cc1ccccc1 | 940 nM | 1100 nM
6 | CCSc1nc2cc(S(=O)(=O)NCc3ccc([N+](=O)[O-])cc3)ccc2n1Cc1ccccc1 | 1200 nM | 1100 nM
7 | CCSc1nc2cc(S(=O)(=O)NCc3cccc(OC)c3)ccc2n1Cc1ccccc1 | 4000 nM | 4800 nM
8 | CCSc1nc2cc(S(=O)(=O)NCCN3CCOCC3)ccc2n1Cc1ccccc1 | > 10000 nM | > 10000 nM
9 | CCOc1nc2cc(S(=O)(=O)NCc3ccc(F)cc3)ccc2n1Cc1ccsc1 | 2000 nM | 1400 nM
10 | O=S(=O)(NCc1ccc(F)cc1)c1ccc2c(c1)nc(NCCN1CCOCC1)n2Cc1ccccc1 | > 10000 nM | > 10000 nM
11 | CCOc1nc2cc(S(=O)(=O)NCc3ccc(F)cc3)ccc2n1Cc1cccc(Cl)c1 | 1900 nM | 880 nM

Compounds with a lower IC50 [1], results first:

Row | IC50 [1] | IC50 [2] | Structure (SMILES)
12 | 600 nM | 270 nM | O=S(=O)(NCc1ccc(F)cc1)c1ccc2c(c1)nc(SCCO)n2Cc1ccccc1
13 | 810 nM | 490 nM | CCOC(=O)CSc1nc2cc(S(=O)(=O)NCc3ccc(F)cc3)ccc2n1Cc1ccccc1
14 | 330 nM | 280 nM | CCSc1nc2cc(S(=O)(=O)NCc3ccc(Cl)cc3)ccc2n1Cc1ccccc1
15 | 470 nM | 300 nM | CCOc1nc2cc(S(=O)(=O)NCc3ccc(F)cc3)ccc2n1Cc1ccccc1
16 | 140 nM | 120 nM | O=S(=O)(NCc1ccc(F)cc1)c1ccc2c(c1)nc(SCCc1cccnc1)n2Cc1ccccc1
17 | 530 nM | 670 nM | O=S(=O)(NCc1ccc(F)cc1)c1ccc2c(c1)nc(SCCNCc1ccccc1)n2Cc1ccccc1
18 | 170 nM | 160 nM | O=S(=O)(NCc1ccc(F)cc1)c1ccc2c(c1)nc(SCCN1CCOCC1)n2Cc1ccccc1
19 | 280 nM | 230 nM | O=S(=O)(NCc1ccc(F)cc1)c1ccc2c(c1)nc(SCCc1ccccn1)n2Cc1ccccc1
20 | 240 nM | 320 nM | O=S(=O)(NCc1ccc(F)cc1)c1ccc2c(c1)nc(SCc1ccncc1)n2Cc1ccccc1
21 | 200 nM | 250 nM | CCSc1nc2cc(S(=O)(=O)NCc3ccc(F)cc3)ccc2n1Cc1ccccc1
22 | 210 nM | 220 nM | CSc1nc2cc(S(=O)(=O)NCc3ccc(F)cc3)ccc2n1Cc1ccccc1
